# PubChem BioAssay
# Unmarked numbers belong to inactive results. The source made the active and inactive calls.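 Rule for the calls, unless noted: active = growth inhibition above a set limit, 3 SD over mean compound inhibition, in both replicates (cut at about 43% in these data); inconclusive = above the limit in only one replicate; inactive = at or below the limit in both replicates.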
# Assay: OD615 S. cerevisiae growth inhibition, permissive medium, pilot counter-assay, permissive growth control for S. cerevisiae lifespan shortening project (AID 705;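 active = growth inhibition above 25% in both replicates, a cutoff set 3 SD above the mean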)
# Details: OD615, 24 h, at 10 µM, stronger effect = higher value
# How it was run: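 System – S. cerevisiae with engineered DeaD lifespan system · Buffer or medium – SC raffinose/galactose permissive medium · Schedule – cells pre-grown 4 h, then 24 h compound exposure, 30 °C humidified · Technique – culture turbidity as optical density at 615 nm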
row,SMILES,growth inhibition
1,COc1ccccc1C(=O)NCc1ccc2c(c1)OCO2,-21.2%
2,COc1ccc(OC)c(NC(=O)Nc2ccccc2C)c1,-3.12%
3,O=C(Cn1c(=O)oc2cc(S(=O)(=O)N3CCc4ccccc43)ccc21)NC1CCCC1,-3.26%
4,C=CCOc1cccc(C2C(C(=O)c3ccco3)=C(O)C(=O)N2CCN2CCOCC2)c1 (centres undefined),-9.71%
5,COc1ccc(C2CC3CC(c4ccccc4)N2O3)cc1 (centres undefined),-3.88%
6,COc1ccc(N2CC(C(=O)NC3CC(C)(C)NC(C)(C)C3)CC2=O)cc1 (centres undefined),-9.42%
7,O=C(NCC1CCCO1)C1CC(=O)N(c2ccc(F)c(Cl)c2)C1 (centres undefined),-7.27%
8,COc1cc(NC(=O)COc2ccc(F)cc2)nc(OC)n1,-2.6%

# Assay: Restrictive medium S. cerevisiae growth inhibition, OD615, pilot screen of yeast lifespan reduction project, restrictive growth control (AID 706);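 note: modified DeaD lifespan yeast strain shifted to restrictive glucose medium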
# Details: OD615, 48 h, at 10 µM, stronger effect = higher value
# How it was run: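 Material: engineered S. cerevisiae DeaD strain / Medium: glucose-based CSMM-D restrictive medium / Compound: single dose of 10 µM compound final, 0.25% DMSO / Timing: 4 h pre-incubation, 48 h exposure at 30 °C / Technique: OD615 absorbance reading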
row,SMILES,growth inhibition
1,COCCNS(=O)(=O)c1cccc2cccnc12,12.8%
2,Cc1ccc(C)c(N2CCN(C(=O)CCS(=O)(=O)c3cccc4nonc34)CC2)c1,-12.5%
3,Cc1cccc(-n2ccnc2SCC(=O)Nc2nnc(C)s2)c1,20.3%
4,CC(=O)CSc1nc2ccc(Nc3nc(N4CCOCC4)nc(N4CCOCC4)n3)cc2s1,38.6%
5,CCOC(=O)c1c(CN(CC)CC)oc2cc(Br)c(O)cc12,0.915%
6,CCc1ccc2nc(NC3=NCN(CCOC)CN3)nc(C)c2c1,-4.05%
7,CCN(Cc1ccccc1)S(=O)(=O)c1ccc(S(=O)(=O)N2CCN(CCC#N)CC2)cc1,-8.88%
8,CCCCS(=O)CC(COCc1ccccc1)OC(=O)CSc1nc(C)cc(C)n1 (centres undefined),-22%
9,COc1ccc(C(=O)N2CCC(C(=O)Nc3ccc(OC)c(OC)c3)CC2)cc1,-8.78%
10,CSC1=NCCN1C(=O)Cc1ccc(Cl)cc1,-7%
11,O=C1NCCCC1C(=O)N1CCN(C(c2ccccc2)c2ccccc2)CC1 (centres undefined),11.2%
12,O=C(CCNS(=O)(=O)c1cccc2nsnc12)NC1CCCc2ccccc21 (centres undefined),-13.1%
13,COc1ccc(C(=O)N2CCN(c3ccc(C)cc3C)CC2)cc1OC,-0.18%
14,CCc1ccccc1N1CSC2=C(C#N)C(c3ccccc3F)CC(=O)N2C1 (centres undefined),35.3%
15,CN1C(=O)CC(N2CCN(c3ncccn3)CC2)C1=O (centres undefined),-4.12%
16,CCCCN(C)CCNC(=O)Cn1c(=O)sc2ccccc21,4.21%
17,Cc1ccc(S(=O)(=O)Cc2ccc(C(=O)N3CCN(c4ccccn4)CC3)o2)cc1,-3.59%
18,CCOC(=O)C1CCN(C(=O)CN(c2ccc(OC)c(OC)c2)S(=O)(=O)c2ccccc2)CC1,-7.61%

row,SMILES,growth inhibition
1,CCc1cc(C(=O)COc2ccccc2F)c(O)cc1O,11.9%
2,O=C(Cn1cc2c(n1)CCCC2)NCC1CCCO1 (centres undefined),3.85%
3,COC(=O)C(C(=O)OC)=C(/C=C/N(C)C)N(C)C,-1.41%
4,CCCS(=O)(=O)c1nc(S(=O)(=O)c2ccc(C)cc2)c(N2CCCC2)s1,9.56%
5,COc1cccc(CNC(=O)CCS(=O)(=O)c2cccc3nonc23)c1,-21.2%
6,N#CC1=C(O)CCCn2c1nc1ccccc1c2=O,-18%
7,COc1cc(S(=O)(=O)NCc2ccc3c(c2)OCO3)ccc1Cl,-15.1%
8,Cc1nc2sc(C(c3ccccc3)N3CCN(CCO)CC3)c(O)n2n1 (centres undefined),-2.6%
9,CC1=CC(C)(C)N(C(=O)CSc2nccn2C)c2cc(C)ccc21,-6.42%
10,c1ccc(-c2nnc(-c3ccccn3)nn2)nc1,88.1% (active)
11,CC1=C(C(=O)N(C)C)C(c2cccc(Cl)c2)NC(=O)N1 (centres undefined),-14.6%
12,COc1ccc(S(=O)(=O)N2CCN(C)CC2)cc1Br,9.22%
13,CC1(C)Cc2c(C#N)c(NCCCO)nc(-c3ccccc3)c2CO1,-20.9%
14,O=C(O)c1ccc(NC(=O)C2C3CCC(C3)C2C(=O)O)cc1 (centres undefined),-0.915%
15,COc1ccccc1C(=O)NCc1ccc2c(c1)OCO2,-10.3%
16,COc1ccc(OC)c(NC(=O)Nc2ccccc2C)c1,-16.3%
17,O=C(Cn1c(=O)oc2cc(S(=O)(=O)N3CCc4ccccc43)ccc21)NC1CCCC1,2.94%
18,C=CCOc1cccc(C2C(C(=O)c3ccco3)=C(O)C(=O)N2CCN2CCOCC2)c1 (centres undefined),-10.5%
